In PMC10795913 (The Journal of Clinical Endocrinology and Metabolism, 2023):
Marks after values point to notes of the source that are not given here.

Columns and labels:
patients = settings: different assays, not directly comparable; cited from earlier work
[1] = system: patients with type 2 diabetes; assay: Antidrug antibody; type: in vivo, human
[2] = system: patients with type 2 diabetes; assay: Hypersensitivity reactions by TE ADA status; type: in vivo, human
Method in brief: (§1)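 Hypersensitivity or injection site reactions during the planned treatment period were tabulated by dose group. Patients were split by treatment-emergent ADA status (TE ADA+ vs TE ADA–). Analysis was descriptive and non-randomized.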

[3] = Tirzepatide pharmacokinetics; type: in vivo, human
native GLP-1 (nGLP-1) = assay: Cross-reactive ADA binding to nGLP-1; type: in vivo, human; settings: N = 5025
GLP-1R = GLP-1R (Homo sapiens, UniProt P43220); assay: Cell-based assay for NAb against TZP activity on GLP-1R; type: in vivo; settings: N = 5025
native GIP (nGIP) = target: T1, native GIP (nGIP) (Homo sapiens, UniProt P09681); assay: Cross-reactive ADA binding to nGIP; type: in vivo; settings: N = 5025
T1 sequence (P09681 52-93 limits assumed): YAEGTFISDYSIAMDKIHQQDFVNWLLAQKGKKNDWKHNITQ

GIPR = target: T2, GIPR (Homo sapiens, UniProt P48546); assay: Cell-based assay for NAb against TZP activity on GIPR; type: in vivo; settings: N = 5025
T2 sequence (P48546 22-466): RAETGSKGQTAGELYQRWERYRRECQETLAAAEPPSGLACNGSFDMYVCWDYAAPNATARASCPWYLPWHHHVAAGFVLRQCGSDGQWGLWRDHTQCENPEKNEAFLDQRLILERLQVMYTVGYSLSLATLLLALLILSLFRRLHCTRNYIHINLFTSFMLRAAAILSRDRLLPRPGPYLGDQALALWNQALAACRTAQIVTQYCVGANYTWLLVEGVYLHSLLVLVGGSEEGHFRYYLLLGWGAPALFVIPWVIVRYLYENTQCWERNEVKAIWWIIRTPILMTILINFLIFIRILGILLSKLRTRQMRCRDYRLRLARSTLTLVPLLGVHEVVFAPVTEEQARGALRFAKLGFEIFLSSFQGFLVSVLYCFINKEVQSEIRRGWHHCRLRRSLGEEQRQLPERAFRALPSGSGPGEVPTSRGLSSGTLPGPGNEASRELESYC

[4] = system: patients with type 2 diabetes; assay: Injection site reactions by TE ADA status; type: in vivo, human
Method in brief: as §1

[5] = TZP 5 mg, TE ADA status not evaluable
[6] = TZP 10 mg, TE ADA status not evaluable
[7] = TZP all doses, TE ADA status not evaluable

Chain of GLP-1R (P43220 24-463): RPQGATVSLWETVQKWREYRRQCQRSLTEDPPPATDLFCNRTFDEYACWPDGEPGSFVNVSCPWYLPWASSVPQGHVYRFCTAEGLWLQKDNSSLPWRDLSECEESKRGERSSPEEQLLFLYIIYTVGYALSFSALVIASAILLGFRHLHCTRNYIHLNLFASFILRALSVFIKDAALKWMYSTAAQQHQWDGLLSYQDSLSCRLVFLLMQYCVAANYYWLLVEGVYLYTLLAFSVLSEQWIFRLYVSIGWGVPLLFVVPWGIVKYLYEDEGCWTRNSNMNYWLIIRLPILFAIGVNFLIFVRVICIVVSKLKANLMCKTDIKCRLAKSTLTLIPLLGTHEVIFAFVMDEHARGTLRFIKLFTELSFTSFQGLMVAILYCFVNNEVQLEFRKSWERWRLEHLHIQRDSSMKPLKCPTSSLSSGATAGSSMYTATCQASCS

## dulaglutide
patients
  ADA incidence in published studies: up to 4.1%

## CC[C@H](C)[C@H](NC(=O)[C@H](CC(C)C)NC(=O)[C@H](Cc1c[nH]c2ccccc12)NC(=O)[C@H](CCC(N)=O)NC(=O)[C@@H](NC(=O)[C@H](Cc1ccccc1)NC(=O)[C@H](C)NC(=O)[C@H](CCCCNC(=O)COCCOCCNC(=O)COCCOCCNC(=O)CC[C@H](NC(=O)CCCCCCCCCCCCCCCCCCC(=O)O)C(=O)O)NC(=O)[C@H](CCC(N)=O)NC(=O)[C@H](C)NC(=O)[C@@H](NC(=O)[C@H](CCCCN)NC(=O)[C@H](CC(=O)O)NC(=O)[C@H](CC(C)C)NC(=O)C(C)(C)NC(=O)[C@@H](NC(=O)[C@H](CO)NC(=O)[C@H](Cc1ccc(O)cc1)NC(=O)[C@H](CC(=O)O)NC(=O)[C@H](CO)NC(=O)[C@@H](NC(=O)[C@H](Cc1ccccc1)NC(=O)[C@@H](NC(=O)CNC(=O)[C@H](CCC(=O)O)NC(=O)C(C)(C)NC(=O)[C@@H](N)Cc1ccc(O)cc1)[C@@H](C)O)[C@@H](C)O)[C@@H](C)CC)[C@@H](C)CC)C(C)C)C(=O)N[C@@H](C)C(=O)NCC(=O)NCC(=O)N1CCC[C@H]1C(=O)N[C@@H](CO)C(=O)N[C@@H](CO)C(=O)NCC(=O)N[C@@H](C)C(=O)N1CCC[C@H]1C(=O)N1CCC[C@H]1C(=O)N1CCC[C@H]1C(=O)N[C@@H](CO)C(N)=O [tirzepatide]
[1]; SURPASS Japan-Combo, N 443
  Time to first TE ADA+ titer ≤4 wk: 1 (0.2) n (%)
  Time to first TE ADA+ titer ≤12 wk: 32 (7.2) n (%)
  Time to first TE ADA+ titer ≤40 wk: 209 (47.2) n (%)
  Time to first TE ADA+ titer ≤52 wk: 244 (55.1) n (%)
[1]; SURPASS Japan-Combo, N 443, flexibility of visit windows
  Time to first TE ADA+ titer ≤78 wk: 257 (58.0)^a n (%)
[1]; SURPASS Japan-Mono, N 476
  Time to first TE ADA+ titer ≤4 wk: 4 (0.8) n (%)
  Time to first TE ADA+ titer ≤12 wk: 51 (10.7) n (%)
  Time to first TE ADA+ titer ≤24 wk: 182 (38.2) n (%)
  Time to first TE ADA+ titer ≤40 wk: 278 (58.4) n (%)
  Time to first TE ADA+ titer ≤52 wk: 312 (65.5) n (%)
[1]; SURPASS Japan-Mono, N 476, flexibility of visit windows
  Time to first TE ADA+ titer ≤78 wk: 322 (67.6)^a n (%)
[1]; SURPASS-1, N 351
  Time to first TE ADA+ titer ≤4 wk: 0 n (%)
  Time to first TE ADA+ titer ≤12 wk: 16 (4.6) n (%)
  Time to first TE ADA+ titer ≤24 wk: 90 (25.6) n (%)
  Time to first TE ADA+ titer ≤40 wk: 155 (44.2) n (%)
[1]; SURPASS-1, N 351, flexibility of visit windows
  Time to first TE ADA+ titer ≤52 wk: 174 (49.6)^a n (%)
[1]; SURPASS-2, N 1393
  Time to first TE ADA+ titer ≤4 wk: 6 (0.4) n (%)
  Time to first TE ADA+ titer ≤12 wk: 91 (6.5) n (%)
  Time to first TE ADA+ titer ≤24 wk: 352 (25.3) n (%)
  Time to first TE ADA+ titer ≤40 wk: 639 (45.9) n (%)
[1]; SURPASS-2, N 1393, flexibility of visit windows
  Time to first TE ADA+ titer ≤52 wk: 704 (50.5)^a n (%)
[1]; SURPASS-3, N 1062
  Time to first TE ADA+ titer ≤4 wk: 12 (1.1) n (%)
  Time to first TE ADA+ titer ≤12 wk: 80 (7.5) n (%)
  Time to first TE ADA+ titer ≤24 wk: 266 (25.0) n (%)
  Time to first TE ADA+ titer ≤40 wk: 466 (43.9) n (%)
  Time to first TE ADA+ titer ≤52 wk: 518 (48.8) n (%)
[1]; SURPASS-3, N 1062, flexibility of visit windows
  Time to first TE ADA+ titer ≤78 wk: 536 (50.5)^a n (%)
[1]; SURPASS-4, N 956
  Time to first TE ADA+ titer ≤4 wk: 7 (0.7) n (%)
  Time to first TE ADA+ titer ≤12 wk: 62 (6.5) n (%)
  Time to first TE ADA+ titer ≤24 wk: 190 (19.9) n (%)
  Time to first TE ADA+ titer ≤40 wk: 300 (31.4) n (%)
  Time to first TE ADA+ titer ≤52 wk: 367 (38.4) n (%)
  Time to first TE ADA+ titer ≤78 wk: 389 (40.7) n (%)
  Time to first TE ADA+ titer ≤104 wk: 399 (41.7) n (%)
[1]; SURPASS-5, N 344
  Time to first TE ADA+ titer ≤4 wk: 3 (0.9) n (%)
  Time to first TE ADA+ titer ≤12 wk: 26 (7.6) n (%)
  Time to first TE ADA+ titer ≤24 wk: 89 (25.9) n (%)
  Time to first TE ADA+ titer ≤40 wk: 160 (46.5) n (%)
[1]; SURPASS-5, N 344, flexibility of visit windows
  Time to first TE ADA+ titer ≤52 wk: 178 (51.7)^a n (%)
[1]; baseline, 7 SURPASS phase 3 trials pooled, TE ADA-evaluable TZP-treated N = 5025
  Preexisting ADA: 353 (7.0) n (%)
[1]; postbaseline, 7 trials pooled, N = 5025
  TE ADA+: 2570 (51.1) n (%)
[2]; TZP 5 mg, TE ADA+, n 815
  Hypersensitivity reactions, %: 3.93%
  Hypersensitivity reactions, m (number of patients with specified reaction): 32
[2]; TZP 5 mg, TE ADA–, n 855
  Hypersensitivity reactions, %: 3.04%
  Hypersensitivity reactions, m (number of patients with specified reaction): 26
[2]; TZP 10 mg, TE ADA+, n 858
  Hypersensitivity reactions, %: 3.61%
  Hypersensitivity reactions, m (number of patients with specified reaction): 31
[2]; TZP 10 mg, TE ADA–, n 812
  Hypersensitivity reactions, %: 3.2%
  Hypersensitivity reactions, m (number of patients with specified reaction): 26
[2]; TZP 15 mg, TE ADA+, n 897
  Hypersensitivity reactions, %: 4.79%
  Hypersensitivity reactions, m (number of patients with specified reaction): 43
[2]; TZP 15 mg, TE ADA–, n 788
  Hypersensitivity reactions, %: 2.66%
  Hypersensitivity reactions, m (number of patients with specified reaction): 21
[2]; TZP all doses, TE ADA+, n 2570
  Hypersensitivity reactions, %: 4.12%
  Hypersensitivity reactions, m (number of patients with specified reaction): 106
[2]; TZP all doses, TE ADA–, n 2455
  Hypersensitivity reactions, %: 2.97%
  Hypersensitivity reactions, m (number of patients with specified reaction): 73
[2]; TZP-treated patients
  Anaphylactic reactions: No anaphylactic reactions
[2]; in vivo
  Severity of hypersensitivity events in TE ADA+ patients: mostly mild to moderate
[3]; graphical comparison, ADA detected vs not detected and by titer
  Apparent clearance (CL/F): effect of ADA status or ADA titer: not affected
[3]; in vivo
  Relationship between NAb and TZP concentration: No relationship
Native GLP-1 (nGLP-1); baseline
  Cross-reactive binding ADA to nGLP-1: 34 (0.7) n (%)
Native GLP-1 (nGLP-1); postbaseline
  Cross-reactive binding ADA to nGLP-1: 716 (14.2) n (%)
GLP-1R; baseline
  NAb against TZP activity on GLP-1 R: 2 (<0.1) n (%)
GLP-1R; postbaseline
  NAb against TZP activity on GLP-1 R: 107 (2.1) n (%)
Native GIP (nGIP); baseline
  Cross-reactive binding ADA to nGIP: 97 (1.9) n (%)
Native GIP (nGIP); postbaseline
  Cross-reactive binding ADA to nGIP: 1705 (33.9) n (%)
GIPR; baseline
  NAb against TZP activity on GIP R: 2 (<0.1) n (%)
GIPR; postbaseline
  NAb against TZP activity on GIP R: 94 (1.9) n (%)
[4]; [5]
  Injection site reactions, %: 0.06%
  Injection site reactions, m (number of patients with specified reaction): 1
[4]; TZP 5 mg, TE ADA+, n 815
  Injection site reactions, %: 3.07%
  Injection site reactions, m (number of patients with specified reaction): 25
[4]; TZP 5 mg, TE ADA–, n 855
  Injection site reactions, %: 0.82%
  Injection site reactions, m (number of patients with specified reaction): 7
[4]; [6]
  Injection site reactions, %: 0.06%
  Injection site reactions, m (number of patients with specified reaction): 1
[4]; TZP 10 mg, TE ADA+, n 858
  Injection site reactions, %: 4.43%
  Injection site reactions, m (number of patients with specified reaction): 38
[4]; TZP 10 mg, TE ADA–, n 812
  Injection site reactions, %: 0.86%
  Injection site reactions, m (number of patients with specified reaction): 7
[4]; TZP 15 mg, TE ADA status not evaluable
  Injection site reactions, m (number of patients with specified reaction): 0
[4]; TZP 15 mg, TE ADA+, n 897
  Injection site reactions, %: 6.24%
  Injection site reactions, m (number of patients with specified reaction): 56
[4]; TZP 15 mg, TE ADA–, n 788
  Injection site reactions, %: 0.51%
  Injection site reactions, m (number of patients with specified reaction): 4
[4]; [7]
  Injection site reactions, %: 0.04%
  Injection site reactions, m (number of patients with specified reaction): 2
[4]; TZP all doses, TE ADA+, n 2570
  Injection site reactions, %: 4.63%
  Injection site reactions, m (number of patients with specified reaction): 119
[4]; TZP all doses, TE ADA–, n 2455
  Injection site reactions, %: 0.73%
  Injection site reactions, m (number of patients with specified reaction): 18
[4]; all events
  Severity of injection site reactions: nonserious and nonsevere
[4]; all were TE ADA+
  Patients who discontinued study drug because of injection site reactions: Four

## semaglutide
patients
  ADA incidence in published studies: up to 4.3%

## lixisenatide
patients
  ADA incidence in published studies: up to 71.2%

## albiglutide
patients
  ADA incidence in published studies: 2.5%

## liraglutide
patients
  ADA incidence in published studies: up to 8.7%
